# Laboratory results from ChEMBL document CHEMBL3588826, “Chimeric derivatives of functionalized amino acids and α-aminoamides: compounds with anticonvulsant activity in seizure models and inhibitory actions on central, peripheral, and cardiac isoforms of voltage-gated sodium channels” (Bioorg Med Chem, 2015).
# Calls of active or inactive are those of the source. The rule behind the calls is not given here.
# How the values were obtained:
# Cytochrome P450 2C19 = Cytochrome P450 2C19 (Homo sapiens, UniProt P33261); experiment: Inhibition of human CYP2C19 at 10 uM; assay type: ADME
# Summary of the method: (§1)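 Test compound at 10 μM against a human CYP450 panel (CYP1A2, 2B6, 2C8, 2C9, 2C19, 2D6, 3A4/5). Direct inhibition was measured, and time-dependent inhibition was measured after a 30-min preincubation.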
# [1] = biological target: Sodium channel protein type 3 subunit alpha (Rattus norvegicus) (UniProt P08104); experiment: Inhibition of rat Nav1.3 expressed in HEK293 cells assessed as half-maximal voltage for steady state activation at 10 uM by whole cell patch-clamp electrophysiology (reference value: -29.62 +/-3.59 mV); assay type: cell-based
# [2] = biological target: Sodium channel protein type 9 subunit alpha (Homo sapiens) (UniProt Q15858); experiment: Frequency-dependent inhibition of human Nav1.7 expressed in HEK293 cells assessed as current amplitude at 10 uM by whole cell patch-clamp electrophysiology; assay type: cell-based
# Summary of the method: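 Stable HEK293 lines expressing hNav1.1, rNav1.3, hNav1.7 or hNav1.5 were recorded by whole-cell voltage clamp at room temperature, with 10 μM compound versus 0.1% DMSO. A 30-pulse train was applied, and the read-out was the fraction of current remaining at the last pulse normalized to the first. Nav1.5 used hyperpolarized protocols.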
# [3] = biological target: Sodium channel protein type 1 subunit alpha (Homo sapiens) (UniProt P35498); experiment: Inhibition of human Nav1.1 expressed in HEK293 cells assessed as half-maximal voltage for steady state activation at 10 uM by whole cell patch-clamp electrophysiology (reference value: -24.69 +/-1.52 mV); assay type: cell-based
# Cytochrome P450 2B6 = biological target: T1, Cytochrome P450 2B6 (Homo sapiens, UniProt P20813); experiment: Inhibition of human CYP2B6 at 10 uM; assay type: ADME; summary of the method: as §1
# T1 sequence (P20813 whole entry): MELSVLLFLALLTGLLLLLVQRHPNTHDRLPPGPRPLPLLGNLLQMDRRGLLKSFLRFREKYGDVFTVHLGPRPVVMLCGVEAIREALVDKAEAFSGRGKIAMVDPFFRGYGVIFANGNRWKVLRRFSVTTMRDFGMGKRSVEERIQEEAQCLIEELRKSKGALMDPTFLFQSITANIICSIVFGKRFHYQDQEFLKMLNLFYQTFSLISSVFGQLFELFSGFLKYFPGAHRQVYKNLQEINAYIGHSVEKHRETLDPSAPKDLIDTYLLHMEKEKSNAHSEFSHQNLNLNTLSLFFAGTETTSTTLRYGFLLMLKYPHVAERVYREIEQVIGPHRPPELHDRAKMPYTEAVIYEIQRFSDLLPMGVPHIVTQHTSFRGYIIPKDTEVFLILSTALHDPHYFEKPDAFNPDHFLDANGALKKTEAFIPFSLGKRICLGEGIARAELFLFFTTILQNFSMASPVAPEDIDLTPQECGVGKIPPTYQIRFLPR
# [4] = Behavioural toxicity in po dosed albino Sprague-Dawley rat measured at 1 hr; assay type: organism-based; conditions: in vivo
# Cytochrome P450 3A4 = Cytochrome P450 3A4 (Homo sapiens, UniProt P08684); experiment: Inhibition of human CYP3A4 at 10 uM; assay type: ADME; summary of the method: as §1
# CAD = experiment: Effect on steady state activation of voltage-gated sodium channel in mouse CAD cells at 100 nM to 1 uM by whole cell patch-clamp electrophysiology; assay type: cell-based
# Summary of the method: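 CAD cells were recorded by whole-cell voltage clamp at room temperature with several compound concentrations versus 0.1% DMSO. Activation was assessed from conductance, G = I/(Vm − Vrev), versus command voltage. V1/2 and slope were taken from Boltzmann fits to individual recordings and averaged.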
# Rattus norvegicus [5] = species: Rattus norvegicus; experiment: Effect on steady state activation of voltage-gated sodium channel in rat embryonic cortical neurons at 10 uM by whole cell patch-clamp electrophysiology
# Summary of the method: (§2)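 Rat embryonic day 19 cortical neurons, cultured 7–10 days, were whole-cell voltage-clamped at room temperature with 1–2 MΩ electrodes, with compound at 10 μM and 0.1% DMSO as control. Fast inactivation: 500 ms prepulses, then a test pulse. Activation: conductance G = I/(Vm − Vrev). V1/2 and k came from Boltzmann fits to individual cells, averaged (mean ± SEM), 5–7 cells per condition.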
# Rattus norvegicus [6] = species: Rattus norvegicus; experiment: Frequency-dependent inhibition of voltage-gated sodium channel in rat embryonic cortical neurons assessed as current amplitude at 10 uM measured at holding potential of -80 mV by whole cell patch-clamp electrophysiology
# Summary of the method: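 E19 rat cortical neurons cultured 7–10 days were recorded by whole-cell voltage clamp at room temperature. Compound was at 10 μM versus 0.1% DMSO. A pulse train was applied, and available current was taken as peak current at pulse N divided by peak at pulse 1.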
# [7] = biological target: Sodium channel protein type 5 subunit alpha (Homo sapiens, UniProt Q14524); experiment: Inhibition of human Nav1.5 expressed in HEK293 cells assessed as half-maximal voltage for steady state fast-inactivation at 10 uM by whole cell patch-clamp electrophysiology (reference value: -96.54 +/-1.64 mV); assay type: cell-based; conditions: hek293, 10 µM
# Mus musculus = experiment: Anticonvulsant activity in ip dosed albino Carworth Farms No. 1 mouse measured at 0.25 hrs by 6Hz (32 mA) psychomotor seizure test; assay type: functional; conditions: Carworth Farms No. 1, ip
# Summary of the method: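 Screened under the NIH anticonvulsant program in male albino Carworth Farms No. 1 mice (ip) and male albino Sprague-Dawley rats (ip or oral). Protection tested by maximal electroshock or 6 Hz (32 mA) psychomotor stimulation.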
# Cytochrome P450 3A5 = Cytochrome P450 3A5 (Homo sapiens, UniProt P20815); experiment: Inhibition of human CYP3A5 at 10 uM; assay type: ADME; summary of the method: as §1
# Rattus norvegicus [8] = species: Rattus norvegicus; experiment: Effect on steady state fast-inactivation of voltage-gated sodium channel in rat embryonic cortical neurons at 10 uM by whole cell patch-clamp electrophysiology; summary of the method: as §2
# Cytochrome P450 1A2 = biological target: T2, Cytochrome P450 1A2 (Homo sapiens, UniProt P05177); experiment: Inhibition of human CYP1A2 at 10 uM; assay type: ADME; summary of the method: as §1
# T2 sequence (P05177 whole entry): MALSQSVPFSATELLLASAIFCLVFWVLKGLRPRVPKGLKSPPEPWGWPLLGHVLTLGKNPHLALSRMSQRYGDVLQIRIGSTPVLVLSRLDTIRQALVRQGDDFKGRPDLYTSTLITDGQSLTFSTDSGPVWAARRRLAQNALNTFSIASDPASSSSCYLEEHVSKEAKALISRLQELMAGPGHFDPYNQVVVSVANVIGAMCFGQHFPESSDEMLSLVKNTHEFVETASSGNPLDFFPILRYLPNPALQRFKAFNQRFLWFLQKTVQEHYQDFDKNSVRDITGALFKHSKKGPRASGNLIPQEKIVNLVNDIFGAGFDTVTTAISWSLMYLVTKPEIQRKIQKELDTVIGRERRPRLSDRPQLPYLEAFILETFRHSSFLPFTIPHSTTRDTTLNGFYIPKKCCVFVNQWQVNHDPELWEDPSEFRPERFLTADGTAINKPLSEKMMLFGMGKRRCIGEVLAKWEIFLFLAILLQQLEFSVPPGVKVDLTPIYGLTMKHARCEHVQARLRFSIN
# [9] = biological target: Sodium channel protein type 3 subunit alpha (Rattus norvegicus) (UniProt P08104); experiment: Inhibition of rat Nav1.3 expressed in HEK293 cells assessed as half-maximal voltage for steady state fast-inactivation at 10 uM by whole cell patch-clamp electrophysiology (reference value: -65.44 +/-5.62 mV); assay type: cell-based
# Chain of Sodium channel protein type 3 subunit alpha (Rattus norvegicus) (P08104 whole entry): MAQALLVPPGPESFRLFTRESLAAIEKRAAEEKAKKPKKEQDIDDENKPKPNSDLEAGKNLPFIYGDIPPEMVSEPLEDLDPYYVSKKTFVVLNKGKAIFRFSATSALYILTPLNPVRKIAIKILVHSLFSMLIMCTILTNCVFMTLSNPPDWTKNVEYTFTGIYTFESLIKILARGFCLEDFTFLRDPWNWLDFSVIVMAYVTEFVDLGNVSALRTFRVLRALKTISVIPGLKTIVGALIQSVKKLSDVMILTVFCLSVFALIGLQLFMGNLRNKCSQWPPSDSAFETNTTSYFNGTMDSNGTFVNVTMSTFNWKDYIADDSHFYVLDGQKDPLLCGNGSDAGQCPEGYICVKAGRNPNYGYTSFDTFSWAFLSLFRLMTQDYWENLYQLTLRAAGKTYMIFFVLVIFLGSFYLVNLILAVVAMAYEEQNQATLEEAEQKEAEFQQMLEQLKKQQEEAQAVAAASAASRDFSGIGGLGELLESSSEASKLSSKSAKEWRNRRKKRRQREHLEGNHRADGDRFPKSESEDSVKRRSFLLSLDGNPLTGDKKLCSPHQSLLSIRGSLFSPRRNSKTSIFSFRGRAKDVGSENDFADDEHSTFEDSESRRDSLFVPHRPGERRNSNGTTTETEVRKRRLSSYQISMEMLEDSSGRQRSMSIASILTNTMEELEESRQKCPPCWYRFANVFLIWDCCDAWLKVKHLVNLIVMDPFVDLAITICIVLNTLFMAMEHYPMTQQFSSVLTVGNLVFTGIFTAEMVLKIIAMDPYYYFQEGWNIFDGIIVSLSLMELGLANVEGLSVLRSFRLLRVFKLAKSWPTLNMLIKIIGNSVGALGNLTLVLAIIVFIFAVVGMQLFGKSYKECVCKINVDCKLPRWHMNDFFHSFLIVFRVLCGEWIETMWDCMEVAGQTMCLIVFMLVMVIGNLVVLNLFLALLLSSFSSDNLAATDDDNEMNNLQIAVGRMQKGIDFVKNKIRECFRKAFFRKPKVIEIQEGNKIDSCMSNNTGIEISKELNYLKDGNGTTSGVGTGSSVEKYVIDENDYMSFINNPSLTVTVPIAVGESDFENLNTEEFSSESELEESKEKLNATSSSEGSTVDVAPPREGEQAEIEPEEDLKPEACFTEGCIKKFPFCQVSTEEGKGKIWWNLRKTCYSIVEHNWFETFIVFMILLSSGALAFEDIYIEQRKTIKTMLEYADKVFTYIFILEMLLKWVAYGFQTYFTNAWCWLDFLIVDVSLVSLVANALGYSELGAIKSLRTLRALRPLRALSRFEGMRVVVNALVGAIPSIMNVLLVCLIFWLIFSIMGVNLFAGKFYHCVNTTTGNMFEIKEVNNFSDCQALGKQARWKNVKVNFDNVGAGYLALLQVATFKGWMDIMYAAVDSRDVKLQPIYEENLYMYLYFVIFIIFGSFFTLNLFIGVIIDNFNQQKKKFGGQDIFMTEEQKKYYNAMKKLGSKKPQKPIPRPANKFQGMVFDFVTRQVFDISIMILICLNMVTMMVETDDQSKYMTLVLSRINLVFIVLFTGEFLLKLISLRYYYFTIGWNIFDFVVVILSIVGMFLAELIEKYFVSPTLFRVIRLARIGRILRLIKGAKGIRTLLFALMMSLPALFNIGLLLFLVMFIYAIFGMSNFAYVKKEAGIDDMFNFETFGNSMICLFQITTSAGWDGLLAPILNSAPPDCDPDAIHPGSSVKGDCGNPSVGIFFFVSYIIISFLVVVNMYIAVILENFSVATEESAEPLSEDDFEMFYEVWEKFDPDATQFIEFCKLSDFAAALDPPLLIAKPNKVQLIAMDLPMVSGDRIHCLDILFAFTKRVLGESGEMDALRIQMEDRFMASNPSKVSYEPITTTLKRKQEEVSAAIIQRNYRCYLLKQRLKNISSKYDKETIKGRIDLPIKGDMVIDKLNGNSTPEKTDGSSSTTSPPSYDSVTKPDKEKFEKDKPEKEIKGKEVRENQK
# Chain of Sodium channel protein type 5 subunit alpha (Q14524 whole entry): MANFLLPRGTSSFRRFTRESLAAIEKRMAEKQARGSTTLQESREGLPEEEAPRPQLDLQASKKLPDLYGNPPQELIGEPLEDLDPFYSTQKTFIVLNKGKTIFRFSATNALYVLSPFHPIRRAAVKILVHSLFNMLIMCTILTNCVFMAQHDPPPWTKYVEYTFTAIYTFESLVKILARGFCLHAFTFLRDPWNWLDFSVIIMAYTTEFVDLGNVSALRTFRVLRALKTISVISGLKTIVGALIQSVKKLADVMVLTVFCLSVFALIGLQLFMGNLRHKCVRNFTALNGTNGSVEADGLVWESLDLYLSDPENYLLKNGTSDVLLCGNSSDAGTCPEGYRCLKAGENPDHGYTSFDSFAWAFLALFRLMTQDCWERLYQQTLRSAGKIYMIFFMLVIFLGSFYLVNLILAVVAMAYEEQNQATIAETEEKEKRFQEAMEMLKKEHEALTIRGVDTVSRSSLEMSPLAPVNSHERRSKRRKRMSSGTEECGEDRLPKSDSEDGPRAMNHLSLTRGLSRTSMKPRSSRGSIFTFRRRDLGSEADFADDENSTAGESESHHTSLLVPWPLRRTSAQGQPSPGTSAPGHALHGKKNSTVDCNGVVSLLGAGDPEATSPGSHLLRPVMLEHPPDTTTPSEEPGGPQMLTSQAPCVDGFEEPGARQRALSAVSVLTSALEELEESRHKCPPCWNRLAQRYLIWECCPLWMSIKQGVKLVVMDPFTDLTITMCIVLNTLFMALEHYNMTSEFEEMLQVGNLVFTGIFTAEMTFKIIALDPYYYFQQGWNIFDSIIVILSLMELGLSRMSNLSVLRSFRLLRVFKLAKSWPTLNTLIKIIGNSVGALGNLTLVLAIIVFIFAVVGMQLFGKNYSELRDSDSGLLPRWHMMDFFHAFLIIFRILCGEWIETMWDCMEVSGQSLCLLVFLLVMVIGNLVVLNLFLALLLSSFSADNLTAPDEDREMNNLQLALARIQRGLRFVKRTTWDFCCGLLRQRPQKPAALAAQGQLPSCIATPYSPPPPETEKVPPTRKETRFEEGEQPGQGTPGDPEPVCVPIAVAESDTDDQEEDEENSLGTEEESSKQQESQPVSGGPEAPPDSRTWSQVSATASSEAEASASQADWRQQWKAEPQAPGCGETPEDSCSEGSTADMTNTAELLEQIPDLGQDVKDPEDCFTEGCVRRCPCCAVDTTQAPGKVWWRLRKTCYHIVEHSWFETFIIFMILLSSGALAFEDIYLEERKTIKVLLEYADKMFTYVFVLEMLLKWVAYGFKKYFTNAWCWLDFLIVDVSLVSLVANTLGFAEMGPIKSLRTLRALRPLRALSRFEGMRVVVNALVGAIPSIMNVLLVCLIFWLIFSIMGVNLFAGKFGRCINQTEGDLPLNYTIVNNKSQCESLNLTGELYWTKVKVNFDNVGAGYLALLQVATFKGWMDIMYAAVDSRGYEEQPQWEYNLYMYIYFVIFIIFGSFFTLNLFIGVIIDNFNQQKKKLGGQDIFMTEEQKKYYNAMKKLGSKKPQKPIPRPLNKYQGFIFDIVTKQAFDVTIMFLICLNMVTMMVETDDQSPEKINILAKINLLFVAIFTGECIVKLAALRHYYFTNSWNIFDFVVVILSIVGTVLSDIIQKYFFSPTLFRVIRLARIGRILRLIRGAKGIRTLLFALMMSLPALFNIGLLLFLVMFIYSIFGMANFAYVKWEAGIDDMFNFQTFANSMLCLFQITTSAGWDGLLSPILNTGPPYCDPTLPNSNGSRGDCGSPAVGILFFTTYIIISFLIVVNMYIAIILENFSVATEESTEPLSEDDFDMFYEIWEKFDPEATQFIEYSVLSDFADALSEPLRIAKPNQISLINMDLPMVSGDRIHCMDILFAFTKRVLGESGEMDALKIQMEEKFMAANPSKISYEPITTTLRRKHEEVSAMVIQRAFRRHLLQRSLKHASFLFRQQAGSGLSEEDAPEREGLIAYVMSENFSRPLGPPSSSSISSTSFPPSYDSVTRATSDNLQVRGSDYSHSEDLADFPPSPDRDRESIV
# Chain of Cytochrome P450 2C19 (P33261 whole entry): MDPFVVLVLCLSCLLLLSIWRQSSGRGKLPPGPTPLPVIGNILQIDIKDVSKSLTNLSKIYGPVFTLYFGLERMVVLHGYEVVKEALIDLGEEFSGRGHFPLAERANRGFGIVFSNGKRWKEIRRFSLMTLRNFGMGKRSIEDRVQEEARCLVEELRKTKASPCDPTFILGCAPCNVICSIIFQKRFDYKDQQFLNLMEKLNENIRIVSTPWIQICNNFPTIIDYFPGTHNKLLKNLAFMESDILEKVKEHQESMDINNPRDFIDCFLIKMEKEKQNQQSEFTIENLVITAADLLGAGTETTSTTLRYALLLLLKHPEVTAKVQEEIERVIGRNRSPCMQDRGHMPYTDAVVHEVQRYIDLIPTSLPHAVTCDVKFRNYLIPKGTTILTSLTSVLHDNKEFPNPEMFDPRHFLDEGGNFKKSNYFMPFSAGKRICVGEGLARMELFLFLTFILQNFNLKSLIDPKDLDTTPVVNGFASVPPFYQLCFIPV
# Chain of Cytochrome P450 3A5 (P20815 whole entry): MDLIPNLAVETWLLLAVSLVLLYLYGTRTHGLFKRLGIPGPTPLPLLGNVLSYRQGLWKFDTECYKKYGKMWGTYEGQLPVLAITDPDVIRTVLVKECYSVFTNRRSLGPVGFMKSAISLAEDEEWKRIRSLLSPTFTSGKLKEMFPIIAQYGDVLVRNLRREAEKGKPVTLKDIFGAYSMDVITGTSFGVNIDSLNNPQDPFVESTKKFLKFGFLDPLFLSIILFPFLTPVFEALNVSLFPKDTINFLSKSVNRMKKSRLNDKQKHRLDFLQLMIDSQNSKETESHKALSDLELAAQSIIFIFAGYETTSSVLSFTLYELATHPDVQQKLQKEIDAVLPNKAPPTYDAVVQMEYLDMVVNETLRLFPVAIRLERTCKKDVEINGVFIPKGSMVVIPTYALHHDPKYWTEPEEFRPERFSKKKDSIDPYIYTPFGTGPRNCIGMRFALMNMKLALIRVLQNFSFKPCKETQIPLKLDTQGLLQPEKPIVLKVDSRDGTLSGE
smiles,measurement,setting,value
COC[C@@H](NC(C)=O)C(=O)NCc1ccc(Oc2cccc(OC(F)(F)F)c2)cc1,inhibition (INH),Cytochrome P450 2C19,Not Active
same,V1/2,[1],-32.5 mV
same,inhibition,[2],inactive
same,V1/2,[3],-24.4 mV
same,inhibition (INH),Cytochrome P450 2B6,Not Active
same,TD50 at 1 h,[4],240 mg/kg
same,inhibition (INH),Cytochrome P450 3A4,Not Active
same,Activity,CAD,inactive
same,Activity,Rattus norvegicus [5],inactive
same,inhibition,Rattus norvegicus [6],inactive
same,V1/2,[7],-95.36 mV
same,ED50,Mus musculus,15 mg/kg
same,inhibition (INH),Cytochrome P450 3A5,Not Active
same,Activity,Rattus norvegicus [8],inactive
same,inhibition (INH),Cytochrome P450 1A2,Not Active
same,V1/2,[9],-72.8 mV
